# This is a sample that favours compounds with a hit; in the whole collection about 1.4% have one here.
# Dyrk1A ADPGlo = blocks rat Dyrk1A kinase activity; inhibition, % at 12.5 µM; Q63470; actives 0.43% (n = 310,000); ADP-Glo luminescence, NFATc1 peptide; AID 504441; in the data active = inhibition above about 50%;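 note: plate controls were vehicle with enzyme for no effect and no enzyme for full effect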
# ARNT-TACC3 inh = disrupts binding between human ARNT and TACC3; Q9Y6A5; AlphaScreen His-ARNT PAS-B/GST-TACC3 binding, luminescence; TACC3 fragment carries E629A point mutation; inhibition, % at 9.99 µM; actives 0.66% (n = 390,000); AID 623870;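 active = mean inhibition of replicates at least 50% and at least half of replicates each reaching 50%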;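 note: 0% = complete ARNT plus TACC3 wells and 100% = ARNT alone without TACC3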
# CAL PDZ FP-1 = inhibitors of human CAL PDZ peptide binding; Q9HD26; purified CAL PDZ, TMR-peptide fluorescence polarization, 1 h; inhibition, % at 20 µM; actives 0.02% (n = 330,000);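 active = highest replicate inhibition of at least 40%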;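 note: plate controls were DMSO neutral control wells for no effect and unlabeled competitor peptide control wells for full effect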
#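 Material: tagged CAL PDZ protein CerCALP, purified; buffer or medium: sodium phosphate/NaCl buffer pH 7.4 with TCEP, IgG, Thesit; also added: fluorescent TMR peptide probe; schedule: 1 h incubation at room temperature before polarization reading; technique: fluorescence polarization from S- and P-plane intensities, G-factor corrected; control set: unlabelled peptide and DMSO controls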
# CAL PDZ FP-2 = blocks peptide binding to the human CAL PDZ domain | purified CAL PDZ, TMR-peptide fluorescence polarization, 1 h | inhibition, % at 24.9 µM | actives 0.92% (n = 300,000) | AID 602252;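 active = mean inhibition of at least 30% with at least half of replicates also reaching 30%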;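 note: 0% = DMSO neutral control and 100% = excess unlabeled competitor peptide PRC23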
# * = called active by the depositor; . = no result shown.
SMILES,Dyrk1A ADPGlo,ARNT-TACC3 inh,CAL PDZ FP-1,CAL PDZ FP-2
Cc1ccc(O)c(-c2cc(-c3cccc(Br)c3)n[nH]2)c1,0,-3,0,86*
C[C@@H]1CN([C@H](C)CO)C(=O)c2cc(-c3ccccc3F)cnc2O[C@H]1CN(C)C(=O)C1CCC1,.,0,.,.
COc1ccc(S(=O)(=O)N(C)C[C@@H]2Oc3ccc(NC(=O)Cc4ccccc4)cc3C(=O)N([C@H](C)CO)C[C@@H]2C)cc1,.,-6,.,.
COCc1c(C(=O)N/N=C/c2c[nH]c3ccccc23)nnn1-c1nonc1N,-1,-9,-2,0
COc1cccc2cc(C(=O)N(Cc3ccccc3)CC3CCCO3)c(=O)oc12 (configuration not stated),-3,-9,-1,43*
O=C(CN1CCN(Cc2ccccc2)CC1)Nc1ccc([N+](=O)[O-])cc1C(=O)Nc1ccccc1F,-3,9,-2,1
C1CCCC(NC2=NCCO2)CCC1,-2,23,-1,59*
Cc1ccc(NC(=O)CN(C)C(=O)CN2C(=O)NC(C)(c3ccccc3)C2=O)cc1 (configuration not stated),1,0,0,-4
COc1ccc(C2CN=NC23CCc2ccccc2C3=O)cc1 (configuration not stated),.,-4,-1,-1
COCCCNC(=S)N(CCCO)Cc1cc2cc3c(cc2[nH]c1=O)OCO3,.,3,-1,-4
COCc1cn(CC[C@@H]2CC[C@H](NC(=O)Nc3ccc(Cl)cc3)[C@@H](CO)O2)nn1,.,-11,.,.
CC(=O)NC(c1ccc(C)cc1)c1cc(Cl)c2cccnc2c1O (configuration not stated),-1,5,-18,-4
CO[C@@H]1CN(C)C(=O)c2ccc(NC(=O)C3CCOCC3)cc2OC[C@H](C)N(C)C[C@@H]1C,.,-7,.,.
COc1cc2ccccc2nn1,6,-3,-1,-8
O=C(N/N=C1\C/C(=N\NC(=O)c2ccncc2)c2ccccc21)c1ccncc1,16,67*,1,.
CSc1nnc(-c2ccc(S(=O)(=O)N3CCCC3)cc2)n1C,4,-5,-3,0
O=C(CCN1CCN(c2ccccc2)CC1)NNC(=S)Nc1ccccc1Cl,.,-8,-1,41*
O=c1[nH]nc(N=Nc2c(O)[nH]c3ccc(F)cc23)c(=O)[nH]1,8,63*,-4,-1
O=C(c1cc(-c2ccc(Cl)cc2Cl)on1)N1CCCC1,1,-2,-2,35*
O=C(NNC(=O)c1ccccn1)c1ccc(OC(F)F)cc1,2,71*,2,-3
CN(Cc1c(F)cccc1Cl)C(=O)C1CC(=O)N(CCc2ccccc2)C1 (configuration not stated),-2,-3,5,78*
COc1ccc(CN(C)C[C@@H]2OCCCC[C@H](C)Oc3ccc(NC(=O)Nc4c(C)noc4C)cc3C(=O)N([C@@H](C)CO)C[C@@H]2C)cc1,.,11,.,.
COc1cc(CCNC2=CC(=O)c3ncccc3C2=O)ccc1O,11,37*,0,-3
CCCCC1CCC(C(=O)N(CCOC)c2c(N)n(CC(C)C)c(=O)[nH]c2=O)CC1 (configuration not stated),-4,.,0,62*
CN(C)C(=O)c1cccc(-c2ccc([C@@H]3[C@@H](CO)N4CCCCN(C(=O)C5CCCC5)C[C@H]34)cc2)c1,.,-7,.,.
SMILES,Dyrk1A ADPGlo,ARNT-TACC3 inh,CAL PDZ FP-1,CAL PDZ FP-2
C[c-]1[c-](C)[c-](C)[c-](C)[c-]1C.[Fe].c1cc2nccc(N3CCCC3)[c-]2c1 (configuration not stated),-2,62*,0,3
CCOc1ccc2c(c1)c(N=NC(N)=S)c(O)n2C,10,10,0,4
S=C(N/N=C/c1ccc(Cl)cc1)N1CCOCC1,-8,61*,-2,-1
CC1CCC(NC(=O)c2ccc3c(c2)S(=O)(=O)c2ccccc2C3=O)CC1 (configuration not stated),-8,5,43*,4
c1ccc(CNc2nc(-c3ccccc3)nc3ccccc23)cc1,6,-9,2,1
CC(C)[C@H](NC(=O)c1ccc(Br)cc1)C(=O)NC1CCCCC1,.,-4,0,86*
CC(C)C(=O)Nc1cccc(NC(=O)c2cc3ccccc3o2)c1,9,0,-4,-5
Cc1nnc(SCc2cccc3ccccc23)n(N)c1=O,1,-4,-1,-1
O=[N+]([O-])c1cccc(-c2c[n+]3c(n2-c2ccccc2)SCC3)c1,.,-3,-1,48*
CO[C@H]1CN(C)C(=O)c2ccc(NC(=O)Nc3ccccc3)cc2OC[C@H](C)NC[C@H]1C,.,2,.,.
CO[C@H]1CN(C)C(=O)c2cc(NS(=O)(=O)c3ccccc3)ccc2OC[C@@H](C)N(Cc2nccs2)C[C@H]1C,.,-3,.,.
Cc1ccc(S(=O)(=O)N(C)C[C@H]2OCCCC[C@@H](C)Oc3ccc(NC(=O)NC(C)C)cc3C(=O)N([C@@H](C)CO)C[C@@H]2C)cc1,.,-5,.,.
